According to ChEMBL document CHEMBL1649560, “Beta-lactamase-mediated beta-lactam resistance in Campylobacter species: prevalence of Cj0299 (bla OXA-61) and evidence for a novel beta-Lactamase in C. jejuni” (2009):
≈ marks a conversion by molar mass, not a printed value.

system: Campylobacter jejuni; assay: Antibacterial activity against bla gene-negative and nitrocefin reaction-positive beta-lactamase harboring Campylobacter jejuni isolate P854 by NCCLS agar doubling dilution method; format: functional
Method in brief: (§1)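 MICs of β-lactams by agar doubling dilution following the NCCLS (CLSI) Campylobacter Working Group procedure, with C. jejuni NCTC 11168 and C. coli NCTC 11366 as controls. Isolates were from UK poultry flocks. β-Lactamase status was set by Cj0299 PCR (281-bp amplimer) and by a nitrocefin colour change of sonicated lysate within 5 min, or within 30 min on repeat.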

| SMILES | MIC |
| --- | --- |
| CC1(C)S[C@@H]2[C@H](NC(=O)[C@H](N)c3ccc(O)cc3)C(=O)N2[C@H]1C(=O)O [AMOXICILLIN] | 128 µg/mL (≈ 350 µM) |

system: Campylobacter coli; assay: Antibacterial activity against bla gene-positive and nitrocefin reaction-positive beta-lactamase harboring Campylobacter coli isolate P321 by NCCLS agar doubling dilution method; format: functional; method in brief: as §1

| SMILES | MIC |
| --- | --- |
| CC1(C)S[C@@H]2[C@H](NC(=O)[C@H](N)c3ccc(O)cc3)C(=O)N2[C@H]1C(=O)O [AMOXICILLIN] | 64 µg/mL (≈ 175 µM) |

system: Campylobacter jejuni; assay: Antibacterial activity against bla gene-positive and nitrocefin reaction-negative beta-lactamase harboring Campylobacter jejuni isolate P1698 by NCCLS agar doubling dilution method; format: functional; method in brief: as §1

| SMILES | MIC |
| --- | --- |
| CC1(C)S[C@@H]2[C@H](NC(=O)[C@H](N)c3ccc(O)cc3)C(=O)N2[C@H]1C(=O)O [AMOXICILLIN] | 128 µg/mL (≈ 350 µM) |

system: Campylobacter coli; assay: Antibacterial activity against bla-positive and beta-lactamase-weakly positive Campylobacter coli isolate P1627 by NCCLS agar doubling dilution method; format: functional
Method in brief: (§2)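 MICs by agar doubling dilution per the NCCLS (now CLSI) Campylobacter Working Group method. Isolates came from UK chicken flocks (feces, ceca or farm environment), 2000–2006. C. jejuni NCTC 11168 and C. coli NCTC 11366 served as control strains. The ampicillin resistance cutoff was 8 μg/ml; BSAC/CLSI Enterobacteriaceae guidelines were used for other agents.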

| SMILES | MIC |
| --- | --- |
| CC1(C)S[C@@H]2[C@H](NC(=O)[C@H](N)c3ccc(O)cc3)C(=O)N2[C@H]1C(=O)O [AMOXICILLIN] | 8 µg/mL (≈ 21.9 µM) |

system: Campylobacter jejuni; assay: Antibacterial activity against bla gene-negative and nitrocefin reaction-negative beta-lactamase harboring Campylobacter jejuni isolate P850 by NCCLS agar doubling dilution method; format: functional; method in brief: as §1

| SMILES | MIC |
| --- | --- |
| CC1(C)S[C@@H]2[C@H](NC(=O)[C@H](N)c3ccc(O)cc3)C(=O)N2[C@H]1C(=O)O [AMOXICILLIN] | 1 µg/mL (≈ 2.74 µM) |

system: Campylobacter jejuni; assay: Antibacterial activity against bla gene-positive and nitrocefin reaction-positive beta-lactamase harboring Campylobacter jejuni isolate P1618 by NCCLS agar doubling dilution method; format: functional; method in brief: as §1

| SMILES | MIC |
| --- | --- |
| CC1(C)S[C@@H]2[C@H](NC(=O)[C@H](N)c3ccc(O)cc3)C(=O)N2[C@H]1C(=O)O [AMOXICILLIN] | 64 µg/mL (≈ 175 µM) |

system: Campylobacter jejuni; assay: Antibacterial activity against bla gene-positive and nitrocefin reaction-positive beta-lactamase harboring Campylobacter jejuni isolate P338 by NCCLS agar doubling dilution method; format: functional; method in brief: as §2

| SMILES | MIC |
| --- | --- |
| CC1(C)S[C@@H]2[C@H](NC(=O)[C@H](N)c3ccc(O)cc3)C(=O)N2[C@H]1C(=O)O [AMOXICILLIN] | 64 µg/mL (≈ 175 µM) |

system: Campylobacter jejuni; assay: Antibacterial activity against bla gene-positive and nitrocefin reaction-positive beta-lactamase harboring Campylobacter jejuni isolate P316 by NCCLS agar doubling dilution method; format: functional; method in brief: as §2

| SMILES | MIC |
| --- | --- |
| CC1(C)S[C@@H]2[C@H](NC(=O)[C@H](N)c3ccc(O)cc3)C(=O)N2[C@H]1C(=O)O [AMOXICILLIN] | 32 µg/mL (≈ 87.6 µM) |

system: Campylobacter coli; assay: Antibacterial activity against bla gene-positive and nitrocefin reaction-positive beta-lactamase harboring Campylobacter coli isolate P1826 by NCCLS agar doubling dilution method; format: functional; method in brief: as §1

| SMILES | MIC |
| --- | --- |
| CC1(C)S[C@@H]2[C@H](NC(=O)[C@H](N)c3ccc(O)cc3)C(=O)N2[C@H]1C(=O)O [AMOXICILLIN] | 128 µg/mL (≈ 350 µM) |

system: Campylobacter jejuni; assay: Antibacterial activity against bla gene-negative and nitrocefin reaction-negative beta-lactamase harboring Campylobacter jejuni isolate P835 by NCCLS agar doubling dilution method; format: functional; method in brief: as §1

| SMILES | MIC |
| --- | --- |
| CC1(C)S[C@@H]2[C@H](NC(=O)[C@H](N)c3ccc(O)cc3)C(=O)N2[C@H]1C(=O)O [AMOXICILLIN] | 0.25 µg/mL (≈ 0.684 µM) |

system: Campylobacter jejuni; assay: Antibacterial activity against bla gene-positive and nitrocefin reaction-positive beta-lactamase harboring Campylobacter jejuni isolate P790 by NCCLS agar doubling dilution method; format: functional; method in brief: as §2

| SMILES | MIC |
| --- | --- |
| CC1(C)S[C@@H]2[C@H](NC(=O)[C@H](N)c3ccc(O)cc3)C(=O)N2[C@H]1C(=O)O [AMOXICILLIN] | 64 µg/mL (≈ 175 µM) |

system: Campylobacter coli; assay: Antibacterial activity against Campylobacter coli by NCCLS agar doubling dilution method; format: functional
Method in brief: (§3)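 MICs by agar doubling dilution following the NCCLS (CLSI) Campylobacter Working Group procedure, applied to ampicillin- and amoxicillin-resistant isolates from UK chicken flocks (2000–2006). C. jejuni NCTC 11168 and C. coli NCTC 11366 served as control strains. Resistance was called at an ampicillin cutoff of 8 μg/ml. Other agents were judged against Enterobacteriaceae guidelines (BSAC, CLSI).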

| SMILES | MIC50 | MIC90 |
| --- | --- | --- |
| CC1(C)S[C@@H]2[C@H](NC(=O)[C@H](N)c3ccc(O)cc3)C(=O)N2[C@H]1C(=O)O [AMOXICILLIN] | 128 µg/mL (≈ 350 µM) | > 128 µg/mL |

system: Campylobacter jejuni; assay: Antibacterial activity against bla gene-positive and nitrocefin reaction-positive beta-lactamase harboring Campylobacter jejuni isolate P1093 by NCCLS agar doubling dilution method; format: functional; method in brief: as §1

| SMILES | MIC |
| --- | --- |
| CC1(C)S[C@@H]2[C@H](NC(=O)[C@H](N)c3ccc(O)cc3)C(=O)N2[C@H]1C(=O)O [AMOXICILLIN] | 64 µg/mL (≈ 175 µM) |

system: Campylobacter jejuni; assay: Antibacterial activity against bla gene-positive and nitrocefin reaction-negative beta-lactamase harboring Campylobacter jejuni NCTC 11168 by NCCLS agar doubling dilution method; format: functional; method in brief: as §1

| SMILES | MIC |
| --- | --- |
| CC1(C)S[C@@H]2[C@H](NC(=O)[C@H](N)c3ccc(O)cc3)C(=O)N2[C@H]1C(=O)O [AMOXICILLIN] | 4 µg/mL (≈ 10.9 µM) |

system: Campylobacter jejuni; assay: Antibacterial activity against bla gene-positive and nitrocefin reaction-positive beta-lactamase harboring Campylobacter jejuni isolate P1650 by NCCLS agar doubling dilution method; format: functional; method in brief: as §1

| SMILES | MIC |
| --- | --- |
| CC1(C)S[C@@H]2[C@H](NC(=O)[C@H](N)c3ccc(O)cc3)C(=O)N2[C@H]1C(=O)O [AMOXICILLIN] | 64 µg/mL (≈ 175 µM) |

system: Campylobacter jejuni; assay: Antibacterial activity against Campylobacter jejuni by NCCLS agar doubling dilution method; format: functional; method in brief: as §3

| SMILES | MIC50 | MIC90 |
| --- | --- | --- |
| CC1(C)S[C@@H]2[C@H](NC(=O)[C@H](N)c3ccc(O)cc3)C(=O)N2[C@H]1C(=O)O [AMOXICILLIN] | 64 µg/mL (≈ 175 µM) | 128 µg/mL (≈ 350 µM) |

system: Campylobacter jejuni; assay: Antibacterial activity against bla gene-positive and nitrocefin reaction-positive beta-lactamase harboring Campylobacter jejuni isolate P286 by NCCLS agar doubling dilution method; format: functional; method in brief: as §2

| SMILES | MIC |
| --- | --- |
| CC1(C)S[C@@H]2[C@H](NC(=O)[C@H](N)c3ccc(O)cc3)C(=O)N2[C@H]1C(=O)O [AMOXICILLIN] | 64 µg/mL (≈ 175 µM) |

system: Campylobacter jejuni; assay: Antibacterial activity against bla gene-positive and nitrocefin reaction-positive beta-lactamase harboring Campylobacter jejuni isolate P305 by NCCLS agar doubling dilution method; format: functional; method in brief: as §2

| SMILES | MIC |
| --- | --- |
| CC1(C)S[C@@H]2[C@H](NC(=O)[C@H](N)c3ccc(O)cc3)C(=O)N2[C@H]1C(=O)O [AMOXICILLIN] | 64 µg/mL (≈ 175 µM) |

system: Campylobacter jejuni; assay: Antibacterial activity against bla gene-positive and nitrocefin reaction-positive beta-lactamase harboring Campylobacter jejuni isolate P285 by NCCLS agar doubling dilution method; format: functional; method in brief: as §2

| SMILES | MIC |
| --- | --- |
| CC1(C)S[C@@H]2[C@H](NC(=O)[C@H](N)c3ccc(O)cc3)C(=O)N2[C@H]1C(=O)O [AMOXICILLIN] | 64 µg/mL (≈ 175 µM) |

system: Campylobacter jejuni; assay: Antibacterial activity against bla gene-negative and nitrocefin reaction-negative beta-lactamase harboring Campylobacter jejuni isolate P1962 by NCCLS agar doubling dilution method; format: functional; method in brief: as §1

| SMILES | MIC |
| --- | --- |
| CC1(C)S[C@@H]2[C@H](NC(=O)[C@H](N)c3ccc(O)cc3)C(=O)N2[C@H]1C(=O)O [AMOXICILLIN] | 2 µg/mL (≈ 5.47 µM) |

system: Campylobacter jejuni; assay: Antibacterial activity against bla gene-positive and nitrocefin reaction-positive beta-lactamase harboring Campylobacter jejuni isolate P1730 by NCCLS agar doubling dilution method; format: functional; method in brief: as §2

| SMILES | MIC |
| --- | --- |
| CC1(C)S[C@@H]2[C@H](NC(=O)[C@H](N)c3ccc(O)cc3)C(=O)N2[C@H]1C(=O)O [AMOXICILLIN] | 64 µg/mL (≈ 175 µM) |

system: Campylobacter jejuni; assay: Antibacterial activity against bla gene-negative and nitrocefin reaction-positive beta-lactamase harboring Campylobacter jejuni isolate P843 by NCCLS agar doubling dilution method; format: functional; method in brief: as §1

| SMILES | MIC |
| --- | --- |
| CC1(C)S[C@@H]2[C@H](NC(=O)[C@H](N)c3ccc(O)cc3)C(=O)N2[C@H]1C(=O)O [AMOXICILLIN] | 64 µg/mL (≈ 175 µM) |

system: Campylobacter jejuni; assay: Antibacterial activity against bla gene-positive and nitrocefin reaction-negative beta-lactamase harboring Campylobacter jejuni isolate P1699 by NCCLS agar doubling dilution method; format: functional; method in brief: as §1

| SMILES | MIC |
| --- | --- |
| CC1(C)S[C@@H]2[C@H](NC(=O)[C@H](N)c3ccc(O)cc3)C(=O)N2[C@H]1C(=O)O [AMOXICILLIN] | 64 µg/mL (≈ 175 µM) |
